# Experimental data published in ChEMBL document CHEMBL4396895, “Identification and Optimization of Novel Cathepsin C Inhibitors Derived from EGFR Inhibitors” (J Med Chem, 2019).
# Calls of active or inactive are those of the source. The rule behind the calls is not given here.
# Columns and labels:
# Dipeptidyl peptidase 1 [1] = molecular target: T1, Dipeptidyl peptidase 1 (Homo sapiens, UniProt P53634); assay: Inhibition of CatL-activated recombinant human C-terminal His10-tagged cathepsin C (25 to 463 residues) expressed in mouse myeloma cells using Gly-Phe-AFC as substrate preincubated for 3 hrs followed by substrate addition and measured after 60 mins; format: cell-free
# Method in brief: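 Activated rhCatC was diluted to 4.4 nM in 25 mM MES, 50 mM NaCl, 5 mM DTT, 0.01% Triton X-100, pH 6.0. It was preincubated with compound (added in 10% DMSO) for 3 h at RT. Gly-Phe-AFC was then added to 100 μM final and read as fluorescence after 60 min. IC50 came from a sigmoidal nonlinear fit; values are means of at least two experiments.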
# Dipeptidyl peptidase 1 [2] = molecular target: T1, Dipeptidyl peptidase 1; assay: Inhibition of cathepsin C (unknown origin)
# Method in brief: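 Enzyme preincubated with compound 3 h at RT. Gly-Phe-AFC added (100 μM final) and product fluorescence read after 60 min. IC50 from sigmoidal nonlinear regression, mean of at least two experiments.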
# [3] = molecular target: Epidermal growth factor receptor (Homo sapiens, UniProt P00533); assay: Inhibition of EGFR (unknown origin) up to 10 uM using biotin-labelled peptide as substrate preincubated for 2 hrs followed by substrate addition and measured after 30 mins by HTRF FRET assay
# Method in brief: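 EGFR WT was used at 0.1 nM final in 50 mM HEPES pH 7.0, 0.02% NaN3, 0.01% BSA, 0.1 mM orthovanadate, 10 mM MgCl2, 2.5 mM DTT, 6.25 nM SEB. It was preincubated with compound for 2 h. Biotin-peptide (1.4 μM) and ATP (20 μM) were then added for 30 min at RT. Read-out was HTRF/TR-FRET (Ex 320, Em 615/665 nm) with a sigmoidal curve fit.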
# Dipeptidyl peptidase 1 [4] = molecular target: T1, Dipeptidyl peptidase 1; assay: Inhibition of cathepsin C in human U937 cells using H-Gly-Phe-AFC as substrate preincubated for 4 hrs followed by substrate addition and measured after 60 mins; format: cell-based
# Method in brief: (§1)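 THP1 or U937 cells, grown in RPMI 1640 with 10% FBS, were seeded at 1.0 × 10^6/mL. They were preincubated with threefold serial dilutions of compound for 4 h at 37 °C. H-Gly-Phe-AFC was then added from a 100 μM solution and fluorescence was read after 60 min at 37 °C. Values are means of at least two experiments.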
# [5] = Intrinsic clearance in human liver microsomes assessed per mg protein measured after 60 mins in presence of NADPH by LC-MS/MS analysis; format: ADME, Microsome; details: read-out: CLH
# [6] = Intrinsic clearance in rat liver microsomes assessed per mg protein measured after 60 mins in presence of NADPH by LC-MS/MS analysis; format: ADME, Microsome; details: read-out: CLH
# [7] = Intrinsic clearance in mouse liver microsomes assessed per mg protein measured after 60 mins in presence of NADPH by LC-MS/MS analysis; format: ADME, Microsome; details: read-out: CLH
# Dipeptidyl peptidase 1 [8] = molecular target: T1, Dipeptidyl peptidase 1; assay: Inhibition of cathepsin C in human THP1 cells using H-Gly-Phe-AFC as substrate preincubated for 4 hrs followed by substrate addition and measured after 60 mins; format: cell-based; method in brief: as §1
smiles,measurement,setting,value
C=CC(=O)Nc1cc(Oc2nc(Nc3ccc(N4CCC(N(C)C)CC4)cn3)ccc2N2CCCCC2)ccc1C,IC50,Dipeptidyl peptidase 1 [1],307 nM
C=CC(=O)Nc1cccc(Oc2nc(Nc3ccc(N4CCN(C)CC4)cc3OC)ccc2N2CCCCC2)c1,IC50,Dipeptidyl peptidase 1 [1],221 nM
C=CC(=O)Nc1cc(Oc2nc(Nc3ccc(N4CCN(C(C)=O)CC4)cc3OC)ccc2N2CCCCC2)ccc1C,IC50,Dipeptidyl peptidase 1 [1],135 nM
C=CC(=O)Nc1cccc(Oc2nc(Nc3ccc(N4CCN(C)CC4)cc3OC)ccc2N2CCCCCC2)c1,IC50,Dipeptidyl peptidase 1 [1],271 nM
C=CC(=O)Nc1cc2c(Nc3ccc(F)c(Cl)c3)ncnc2cc1OCCCN1CCOCC1 [CANERTINIB],IC50,Dipeptidyl peptidase 1 [2],2700 nM
C=CC(=O)Nc1cc(Oc2nc(Nc3ccc(N4CCN(C)CC4)cc3OC)ccc2-c2ccccc2)ccc1C,inhibition,[3],inactive
same,IC50,Dipeptidyl peptidase 1 [1],154 nM
C=CC(=O)Nc1cccc(Oc2nc(Nc3cccc(CN)c3)ccc2Cl)c1,IC50,Dipeptidyl peptidase 1 [1],2150 nM
C=CC(=O)Nc1cccc(Oc2nc(Nc3ccc(N4CCN(C)CC4)cc3OC)ccc2N2CCCC2)c1C,IC50,Dipeptidyl peptidase 1 [1],> 10000 nM
C=CC(=O)Nc1cccc(Oc2nc(Nc3ccc(N4CCOCC4)cc3)ccc2Cl)c1,IC50,Dipeptidyl peptidase 1 [1],> 10000 nM
C=CC(=O)Nc1cccc(Oc2nc(Nc3ccc(N4CCN(CC5CCCC5)CC4)cc3)ccc2Cl)c1,IC50,Dipeptidyl peptidase 1 [1],> 10000 nM
C=CC(=O)Nc1cc(Oc2nc(Nc3ccc(N4CCN(C)CC4)cc3OC)ccc2N2CCCC(O)C2)ccc1C (racemic),inhibition,[3],inactive
same,IC50,Dipeptidyl peptidase 1 [1],34.1 nM
same,IC50,Dipeptidyl peptidase 1 [4],7.4 nM
same,microsomal CLint,[5],4.9 µL/min/mg
same,microsomal CLint,[6],9 µL/min/mg
same,microsomal CLint,[7],6 µL/min/mg
same,IC50,Dipeptidyl peptidase 1 [8],4.9 nM
C=CC(=O)Nc1cccc(Oc2nc(Nc3ccc(N4CCN(C)CC4)cc3OC)ccc2C(F)(F)F)c1,IC50,Dipeptidyl peptidase 1 [1],1610 nM
C=CC(=O)Nc1cccc(Oc2nc(Nc3ccc(N4CCN(C)CC4)cc3)ccc2Cl)c1,IC50,Dipeptidyl peptidase 1 [1],483 nM
C#Cc1ccc(Nc2ccc(N3CCN(C)CC3)cc2OC)nc1Oc1cccc(NC(=O)C=C)c1,IC50,Dipeptidyl peptidase 1 [1],392 nM
C=CC(=O)Nc1cccc(Oc2cccc(Nc3ccc(N4CCN(C)CC4)cc3OC)n2)c1,IC50,Dipeptidyl peptidase 1 [1],785 nM
C=CC(=O)Nc1cccc(Oc2nc(Nc3ccc(N4CCN(C)CC4)cc3OC)ccc2N(C)C)c1,IC50,Dipeptidyl peptidase 1 [1],1520 nM
C=CC(=O)Nc1cc(Oc2nc(Nc3ccc(N4CCN(C)CC4)cc3OC)ccc2N2CCCC2)ccc1C(F)(F)F,inhibition,[3],inactive
same,IC50,Dipeptidyl peptidase 1 [1],4 nM
same,IC50,Dipeptidyl peptidase 1 [4],11.5 nM
same,microsomal CLint,[5],3.9 µL/min/mg
same,microsomal CLint,[6],11 µL/min/mg
same,microsomal CLint,[7],866 µL/min/mg
same,IC50,Dipeptidyl peptidase 1 [8],6.7 nM
C=CC(=O)Nc1cc(Oc2nc(Nc3ccc(N4CCC(N(C)C)CC4)cc3OC)ccc2N2CCCCC2)ccc1C,IC50,Dipeptidyl peptidase 1 [1],15.6 nM
same,IC50,Dipeptidyl peptidase 1 [4],2.2 nM
same,microsomal CLint,[5],2.5 µL/min/mg
same,microsomal CLint,[6],4.1 µL/min/mg
same,microsomal CLint,[7],4 µL/min/mg
same,IC50,Dipeptidyl peptidase 1 [8],1 nM
CN(C)C/C=C/C(=O)Nc1cc2c(Nc3ccc(F)c(Cl)c3)ncnc2cc1O[C@H]1CCOC1 [AFATINIB],IC50,Dipeptidyl peptidase 1 [2],> 10000 nM
C=CC(=O)Nc1cccc(Oc2nc(Nc3ccc(N4CCNCC4)cc3)ccc2Cl)c1,IC50,Dipeptidyl peptidase 1 [1],499 nM
C=CC(=O)Nc1cc(Oc2nc(Nc3ccc(N4CCN(C)CC4)cc3OC)ccc2N2CCCC2)ccc1OC,IC50,Dipeptidyl peptidase 1 [1],140 nM
same,IC50,Dipeptidyl peptidase 1 [4],70 nM
same,IC50,Dipeptidyl peptidase 1 [8],21.3 nM
C=CC(=O)Nc1cccc(Oc2nc(Nc3ccc(N4CCN(C)CC4)cc3OC)ccc2C#N)c1,IC50,Dipeptidyl peptidase 1 [1],835 nM
C=CC(=O)Nc1cc(Nc2nccc(-c3cn(C)c4ccccc34)n2)c(OC)cc1N(C)CCN(C)C [OSIMERTINIB],IC50,Dipeptidyl peptidase 1 [2],32900 nM
C=CC(=O)Nc1cc(Oc2nc(Nc3ccc(N4CCN(C)CC4)cc3OC)ccc2N2CCN(C)CC2)ccc1C,IC50,Dipeptidyl peptidase 1 [1],46.5 nM
same,IC50,Dipeptidyl peptidase 1 [4],4.7 nM
same,microsomal CLint,[5],3.7 µL/min/mg
same,microsomal CLint,[6],2 µL/min/mg
same,microsomal CLint,[7],3 µL/min/mg
same,IC50,Dipeptidyl peptidase 1 [8],2.8 nM
C=CC(=O)Nc1cccc(Oc2nc(Nc3ccc(N4CCN(CC5CC5)CC4)cc3)ccc2Cl)c1,IC50,Dipeptidyl peptidase 1 [1],783 nM
C=CC(=O)Nc1cc(Oc2nc(Nc3ccc(N4CCN(C)CC4)nc3OC)ccc2N2CCCCC2)ccc1C,IC50,Dipeptidyl peptidase 1 [1],28.6 nM
same,IC50,Dipeptidyl peptidase 1 [4],10 nM
same,microsomal CLint,[5],6 µL/min/mg
same,microsomal CLint,[6],13 µL/min/mg
same,microsomal CLint,[7],22 µL/min/mg
same,IC50,Dipeptidyl peptidase 1 [8],6.5 nM
C=CC(=O)Nc1cc(Oc2nc(Nc3ccc(N4CCN(C)CC4)cc3OC)ccc2N2CCCCC2)ccc1C(F)(F)F,IC50,Dipeptidyl peptidase 1 [1],2.3 nM
same,IC50,Dipeptidyl peptidase 1 [4],2.4 nM
same,microsomal CLint,[5],5.2 µL/min/mg
same,microsomal CLint,[6],15.1 µL/min/mg
same,microsomal CLint,[7],15.4 µL/min/mg
same,IC50,Dipeptidyl peptidase 1 [8],1.8 nM
C=CC(=O)Nc1cccc(Oc2nc(Nc3ccc(N4CCN(C)CC4)cc3OC)ccc2N2CCCC2)c1,IC50,Dipeptidyl peptidase 1 [1],175 nM
C=CC(=O)Nc1ccc(C)c(Oc2nc(Nc3ccc(N4CCN(C)CC4)cc3OC)ccc2N2CCCC2)c1,IC50,Dipeptidyl peptidase 1 [1],505 nM
C=CC(=O)Nc1cccc(Oc2nc(Nc3ccc(CCN)cc3)ccc2Cl)c1,IC50,Dipeptidyl peptidase 1 [1],2050 nM
C=CC(=O)Nc1cccc(Oc2nc(Nc3ccc(N4CCN(C)CC4)cc3OC)ncc2Cl)c1,IC50,Dipeptidyl peptidase 1 [1],2100 nM
same,IC50,Dipeptidyl peptidase 1 [2],2100 nM
C=CC(=O)Nc1cc(Oc2nc(Nc3ccc(N4CCN(C)CC4)cc3)ccc2N2CCCCC2)ccc1C,inhibition,[3],inactive
same,IC50,Dipeptidyl peptidase 1 [1],17.6 nM
same,IC50,Dipeptidyl peptidase 1 [4],5.8 nM
same,microsomal CLint,[5],2.9 µL/min/mg
same,microsomal CLint,[6],15 µL/min/mg
same,IC50,Dipeptidyl peptidase 1 [8],2.7 nM
C=CC(=O)Nc1cc(Oc2nc(Nc3ccc(N4CCN(C)CC4)cc3OC)ccc2N2CCC(O)C2)ccc1C (racemic),IC50,Dipeptidyl peptidase 1 [1],32.3 nM
same,IC50,Dipeptidyl peptidase 1 [4],49.4 nM
same,IC50,Dipeptidyl peptidase 1 [8],28.4 nM
